In ChEMBL document CHEMBL4219167, “Disulfiram-based disulfides as narrow-spectrum antibacterial agents” (Bioorg Med Chem Lett, 2018):
pIC50: −log10 of the molar value. In brackets after ≈: the same amount, converted by molar mass.

Tests used:
[1] = test system: Staphylococcus aureus; assay: Antibacterial activity against methicillin-resistant Staphylococcus aureus COL after 20 hrs by broth microdilution assay; format: functional
[2] = test system: Staphylococcus aureus; assay: Antibacterial activity against vancomycin-resistant Staphylococcus aureus HIP14300 after 20 hrs by broth microdilution assay; format: functional; conditions: HIP14300, 20 h
[3] = test system: Staphylococcus aureus; assay: Antibacterial activity against vancomycin-intermediate resistant Staphylococcus aureus AR-217 after 20 hrs by broth microdilution assay; format: functional; conditions: AR-217, 20 h
[4] = test system: Enterococcus faecium; assay: Antibacterial activity against vancomycin-resistant Enterococcus faecium ATCC 700221 after 20 hrs by broth microdilution assay; format: functional; conditions: ATCC 700221, 20 h
Procedure, shortened: (§1)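 Brain heart infusion broth at 37°C; E. faecium under 5% CO2. Cells at 0.5 McFarland are diluted 1:100 and exposed to serial dilutions (DMSO stocks 1 mM or 1 mg/mL; controls in water).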

[5] = test system: Staphylococcus epidermidis; assay: Antibacterial activity against vancomycin-intermediate resistant Staphylococcus epidermidis NRS6 after 20 hrs by broth microdilution assay; format: functional; conditions: NRS6, 20 h
[6] = test system: Streptococcus pneumoniae; assay: Antibacterial activity against Streptococcus pneumoniae TCH8431 after 20 hrs by broth microdilution assay; format: functional; conditions: TCH8431, 20 h
[7] = test system: Streptococcus pyogenes; assay: Antibacterial activity against Streptococcus pyogenes H293 after 20 hrs by broth microdilution assay; format: functional; conditions: H293, 20 h
[8] = test system: Streptococcus agalactiae; assay: Antibacterial activity against Streptococcus agalactiae SGBS005 after 20 hrs by broth microdilution assay; format: functional; conditions: SGBS005, 20 h
[9] = test system: Bacillus anthracis; assay: Antibacterial activity against Bacillus anthracis UM23-1 after 20 hrs by broth microdilution assay; format: functional; conditions: UM23-1, 20 h
[10] = test system: Bacillus cereus; assay: Antibacterial activity against Bacillus cereus Gibson 971 after 20 hrs by broth microdilution assay; format: functional; conditions: Gibson 971, 20 h
[11] = test system: Yersinia enterocolitica; assay: Antibacterial activity against Yersinia enterocolitica WA-314 after 20 hrs by broth microdilution assay; format: functional; conditions: WA-314, 20 h
Procedure, shortened: (§2)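 Yersinia cultured in tryptic soy broth at 28°C. A 0.5 McFarland suspension diluted 1:100 receives serial dilutions of agents from 1 mM or 1 mg/mL DMSO stocks; control antibiotics are in water.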

[12] = test system: Citrobacter freundii; assay: Antibacterial activity against Citrobacter freundii 4_7_47CFAA after 20 hrs by broth microdilution assay; format: functional
Procedure, shortened: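 Brucella broth, 37°C, 5% CO2. Inoculum is 0.5 McFarland diluted 1:100, with serial drug dilutions from DMSO stocks (1 mM or 1 mg/mL) and control antibiotics in water.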

[13] = test system: Proteus mirabilis; assay: Antibacterial activity against Proteus mirabilis HM-752 after 20 hrs by broth microdilution assay; format: functional; conditions: HM-752, 20 h
Procedure, shortened: (§3)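 Medium is tryptic soy broth, 37°C. Overnight culture is adjusted to 0.5 McFarland, diluted 1:100 and exposed to serial dilutions (test agents from 1 mM or 1 mg/mL DMSO stocks; control antibiotics in water). Incubation lasts 20 h. MIC is the lowest concentration with no visible growth.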

[14] = test system: Yersinia pestis; assay: Antibacterial activity against Yersinia pestis Kim D2 after 20 hrs by broth microdilution assay; format: functional; conditions: Kim D2, 20 h
[15] = test system: Shigella dysenteriae; assay: Antibacterial activity against Shigella dysenteriae Newcastle 1934 after 20 hrs by broth microdilution assay; format: functional; conditions: Newcastle 1934, 20 h; procedure, shortened: as §3
[16] = test system: Vibrio cholerae; assay: Antibacterial activity against Vibrio cholerae TS D4 after 20 hrs by Todd Hewitt broth broth microdilution method; format: functional; conditions: TS D4, 20 h
[17] = test system: Yersinia pseudotuberculosis; assay: Antibacterial activity against Yersinia pseudotuberculosis P61 after 20 hrs by broth microdilution assay; format: functional; conditions: P61, 20 h; procedure, shortened: as §2
[18] = test system: Listeria monocytogenes; assay: Antibacterial activity against Listeria monocytogenes Gibson after 20 hrs by broth microdilution assay; format: functional; procedure, shortened: as §1
[19] = test system: Bacillus anthracis; assay: Antibacterial activity against Bacillus anthracis Weybridge after 20 hrs by broth microdilution assay; format: functional
[20] = test system: Escherichia coli; assay: Antibacterial activity against Escherichia coli DC10B after 20 hrs by broth microdilution assay; format: functional; procedure, shortened: as §3
[21] = test system: Burkholderia multivorans; assay: Antibacterial activity against Burkholderia multivorans CF2 after 20 hrs by broth microdilution assay; format: functional; conditions: CF2, 20 h; procedure, shortened: as §3
[22] = test system: Pseudomonas aeruginosa; assay: Antibacterial activity against Pseudomonas aeruginosa ATCC 15442 after 20 hrs by broth microdilution assay; format: functional; conditions: ATCC 15442, 20 h; procedure, shortened: as §3
[23] = test system: Bacillus anthracis; assay: Antibacterial activity against Bacillus anthracis Ames 35 after 20 hrs by broth microdilution assay; format: functional; conditions: Ames 35, 20 h
[24] = test system: Francisella tularensis; assay: Antibacterial activity against Francisella tularensis Utah 112 after 20 hrs by broth microdilution assay; format: functional; conditions: Utah 112, 20 h
[25] = test system: Bacillus anthracis; assay: Antibacterial activity against Bacillus anthracis Sterne 34F2 after 20 hrs by broth microdilution assay; format: functional; conditions: Sterne 34F2, 20 h
[26] = test system: Acinetobacter baumannii; assay: Antibacterial activity against Acinetobacter baumannii AB5075 after 20 hrs by broth microdilution assay; format: functional; conditions: AB5075, 20 h
[27] = test system: Yersinia pestis; assay: Antibacterial activity against Yersinia pestis Kuma D7 after 20 hrs by broth microdilution assay; format: functional; conditions: Kuma D7, 20 h
[28] = test system: Brucella neotomae; assay: Antibacterial activity against Brucella neotomae 5K33 after 20 hrs by broth microdilution assay; format: functional; conditions: 5K33, 20 h
[29] = test system: Klebsiella pneumoniae; assay: Antibacterial activity against Klebsiella pneumoniae 700603 after 20 hrs by broth microdilution assay; format: functional; conditions: Klebsiella pneumoniae, 700603, 20 h; procedure, shortened: as §3
[30] = test system: Rhodococcus erythropolis; assay: Antibacterial activity against Rhodococcus erythropolis SK121 after 20 hrs by broth microdilution assay; format: functional; conditions: SK121, 20 h
Procedure, shortened: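 R. erythropolis grown in brain heart infusion broth at 30°C. A 0.5 McFarland suspension diluted 1:100 is treated with serial dilutions from 1 mM or 1 mg/mL DMSO stocks; control antibiotics are in water.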

[31] = test system: Salmonella typhi; assay: Antibacterial activity against Salmonella typhi Ty2 after 20 hrs by Todd Hewitt broth broth microdilution method; format: functional, Salmonella enterica subsp. enterica serovar Typhi str. Ty2; conditions: Salmonella enterica
[32] = test system: Burkholderia cepacia; assay: Antibacterial activity against Burkholderia cepacia UCB 717 after 20 hrs by broth microdilution assay; format: functional; conditions: UCB 717, 20 h; procedure, shortened: as §3
[33] = test system: Corynebacterium striatum; assay: Antibacterial activity against Corynebacterium striatum FS-1 after 20 hrs by broth microdilution assay; format: functional; conditions: FS-1, 20 h
[34] = test system: Micrococcus luteus; assay: Antibacterial activity against Micrococcus luteus SK58 after 20 hrs by broth microdilution assay; format: functional; conditions: SK58, 20 h
[35] = test system: HepG2; assay: Cytotoxicity against human HepG2 cells assessed as reduction in cell viability after 72 hrs by MTT assay; format: cell-based; conditions: HepG2, 72 h

| Structure (SMILES) | MIC [1] [µM] | MIC [2] [µM] | MIC [3] [µM] | MIC [4] [µM] | MIC [5] [µM] | MIC [6] [µM] | MIC [7] [µM] | MIC [8] [µM] | MIC [9] [µM] | MIC [10] [µM] | MIC [11] [µM] | MIC [12] [µM] | MIC [13] [µM] | MIC [14] [µM] | MIC [15] [µM] | MIC [16] [µM] | MIC [17] [µM] | MIC [18] [µM] | MIC [19] [µM] | MIC [20] [µM] | further results |
| --- | --- | --- | --- | --- | --- | --- | --- | --- | --- | --- | --- | --- | --- | --- | --- | --- | --- | --- | --- | --- | --- |
| CCN(CC)C(=S)SSc1ccccc1 | 32 (≈ 8.24 µg/mL) | 16 (≈ 4.12 µg/mL) | 16 (≈ 4.12 µg/mL) | > 32 | 16 (≈ 4.12 µg/mL) | > 32 | > 32 | > 32 |  |  |  |  |  |  |  |  |  |  |  |  |  |
| CCN(CC)C(=S)SSCc1ccccc1 | 8 (≈ 2.17 µg/mL) | 8 (≈ 2.17 µg/mL) | 2 (≈ 0.543 µg/mL) | 32 (≈ 8.69 µg/mL) | 8 (≈ 2.17 µg/mL) | > 32 | > 32 | > 32 | 2 (≈ 0.543 µg/mL) | 2 (≈ 0.543 µg/mL) | > 32 | > 32 | > 32 | 16 (≈ 4.34 µg/mL) | > 32 | > 32 | > 32 | 8 (≈ 2.17 µg/mL) | 4 (≈ 1.09 µg/mL) | > 32 | MIC [21]: 32 µM (≈ 8.69 µg/mL); MIC [22]: > 32 µM; MIC [23]: 4 µM (≈ 1.09 µg/mL); MIC [24]: 32 µM (≈ 8.69 µg/mL); MIC [25]: 4 µM (≈ 1.09 µg/mL); MIC [26]: > 32 µM; MIC [27]: 32 µM (≈ 8.69 µg/mL); MIC [28]: 32 µM (≈ 8.69 µg/mL); MIC [29]: > 32 µM; MIC [30]: 16 µM (≈ 4.34 µg/mL); MIC [31]: > 32 µM; MIC [32]: > 32 µM; MIC [33]: 32 µM (≈ 8.69 µg/mL); MIC [34]: 16 µM (≈ 4.34 µg/mL) |
| CCSSC(=S)N(CC)CC | 16 (≈ 3.35 µg/mL) | 16 (≈ 3.35 µg/mL) | 8 (≈ 1.68 µg/mL) | > 32 | 32 (≈ 6.7 µg/mL) | > 32 | 32 (≈ 6.7 µg/mL) | > 32 |  |  |  |  |  |  |  |  |  |  |  |  |  |
| CCCCCSSC(=S)N(CC)CC | 16 (≈ 4.02 µg/mL) | 16 (≈ 4.02 µg/mL) | 8 (≈ 2.01 µg/mL) | > 32 | 8 (≈ 2.01 µg/mL) | > 32 | > 32 | > 32 | 4 (≈ 1.01 µg/mL) | 1 (≈ 0.251 µg/mL) | > 32 | > 32 | > 32 | 32 (≈ 8.05 µg/mL) | > 32 | > 32 | > 32 | 8 (≈ 2.01 µg/mL) | 8 (≈ 2.01 µg/mL) | > 32 | MIC [21]: > 32 µM; MIC [22]: > 32 µM; MIC [23]: 4 µM (≈ 1.01 µg/mL); MIC [24]: 32 µM (≈ 8.05 µg/mL); MIC [25]: 4 µM (≈ 1.01 µg/mL); MIC [26]: > 32 µM; MIC [27]: 32 µM (≈ 8.05 µg/mL); MIC [28]: 32 µM (≈ 8.05 µg/mL); MIC [29]: > 32 µM; MIC [30]: 16 µM (≈ 4.02 µg/mL); MIC [31]: > 32 µM; MIC [32]: > 32 µM; MIC [33]: 32 µM (≈ 8.05 µg/mL); MIC [34]: 16 µM (≈ 4.02 µg/mL) |
| CCCCCCCCCSSC(=S)N(CC)CC | 8 (≈ 2.46 µg/mL) | 16 (≈ 4.92 µg/mL) | 8 (≈ 2.46 µg/mL) | 8 (≈ 2.46 µg/mL) | 4 (≈ 1.23 µg/mL) | 8 (≈ 2.46 µg/mL) | 8 (≈ 2.46 µg/mL) | 32 (≈ 9.84 µg/mL) |  |  |  |  |  |  |  |  |  |  |  |  | pIC50 [35]: 4.26 |
| CCCCSSC(=S)N(CC)CC [BUTYL DIETHYLCARBAMO(DITHIOPEROXO)THIOATE] | 16 (≈ 3.8 µg/mL) | 16 (≈ 3.8 µg/mL) | 16 (≈ 3.8 µg/mL) | > 32 | 32 (≈ 7.6 µg/mL) | > 32 | 32 (≈ 7.6 µg/mL) | > 32 |  |  |  |  |  |  |  |  |  |  |  |  |  |
| CCCCCCCSSC(=S)N(CC)CC | 4 (≈ 1.12 µg/mL) | 4 (≈ 1.12 µg/mL) | 2 (≈ 0.559 µg/mL) | 8 (≈ 2.24 µg/mL) | 4 (≈ 1.12 µg/mL) | 32 (≈ 8.95 µg/mL) | 16 (≈ 4.47 µg/mL) | > 32 | 1 (≈ 0.28 µg/mL) | 1 (≈ 0.28 µg/mL) | > 32 | > 32 | > 32 | 32 (≈ 8.95 µg/mL) | > 32 | > 32 | > 32 | 4 (≈ 1.12 µg/mL) | 2 (≈ 0.559 µg/mL) | > 32 | MIC [21]: > 32 µM; MIC [22]: > 32 µM; MIC [23]: 4 µM (≈ 1.12 µg/mL); MIC [24]: 16 µM (≈ 4.47 µg/mL); MIC [25]: 2 µM (≈ 0.559 µg/mL); MIC [26]: > 32 µM; MIC [27]: 32 µM (≈ 8.95 µg/mL); MIC [28]: > 32 µM; MIC [29]: > 32 µM; MIC [30]: 16 µM (≈ 4.47 µg/mL); MIC [31]: > 32 µM; MIC [32]: > 32 µM; MIC [33]: 16 µM (≈ 4.47 µg/mL); MIC [34]: 16 µM (≈ 4.47 µg/mL) |
